Only some compounds are listed: those with a hit (about 1.7% of all), similar ones and a draw of the others.
UBC13 inh: UBC13 polyubiquitin chain formation inhibitors, primary screen, biochemical, TR-FRET, uHTS. inhibition, % at 20 µM. Ubiquitin-conjugating enzyme E2 N (Homo sapiens), P61088. AID 485273, 2010. 330,000 compounds, 0.47% hits; in the data active means inhibition above about 45%, passing the limit was not always enough
Apaf1 inhib: inhibitors of human Apaf-1 apoptosome, primary screen, biochemical, DEVD-Rh110 fluorescence, uHTS | Apoptotic protease-activating factor 1 (Homo sapiens), O14727 | reconstituted apoptosome caspase-3 activity | inhibition, % at 20 µM | 330,000 compounds, 0.71% hits | AID 489030, 2010; active means inhibition of at least 40% at 20 µM;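 further: plate controls were DMSO wells for no effect and DEVD-CHO caspase inhibitor wells for full effect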
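Material: reconstituted apoptosome with Apaf-1, cytochrome c, caspase-9, procaspase-3, dATP; medium: pH 7.5 Hepes buffer with CHAPS, BSA, DTT; also added: cytochrome c and DEVD-Rh110 substrate; timing: 30 min plus 50 min, RT; signal: Rh110 fluorescence intensity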
ZTA DNA inh: ZTA (EBV) inhibition in EBNA-1 counter-screen; P03206; ZTA-DNA binding, fluorescence polarization; inhibition, % at 11 µM; 320,000 compounds, 0.15% hits; AID 2234; in the data active means inhibition above about 33%
EBNA-1 inh: EBNA-1 DNA-binding inhibitors, primary screen, biochemical, fluorescence polarization | inhibition, % at 14.8 µM | 300,000 compounds, 0.34% hits; in the data active means inhibition above about 28%
PREPL inh: PREPL enzyme inhibitors, primary screen, biochemical, fluorescence polarization; inhibition, % at 5.96 µM; Prolyl endopeptidase-like (Homo sapiens), Q4J6C6; 320,000 compounds, 0.68% hits; AID 2751, 2010; recombinant PREPL, fluorescence polarization activity-based probe;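 further: 0% = enzyme with DMSO and 100% = wells lacking enzyme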
Target sequence (Q4J6C6 whole entry, looked up): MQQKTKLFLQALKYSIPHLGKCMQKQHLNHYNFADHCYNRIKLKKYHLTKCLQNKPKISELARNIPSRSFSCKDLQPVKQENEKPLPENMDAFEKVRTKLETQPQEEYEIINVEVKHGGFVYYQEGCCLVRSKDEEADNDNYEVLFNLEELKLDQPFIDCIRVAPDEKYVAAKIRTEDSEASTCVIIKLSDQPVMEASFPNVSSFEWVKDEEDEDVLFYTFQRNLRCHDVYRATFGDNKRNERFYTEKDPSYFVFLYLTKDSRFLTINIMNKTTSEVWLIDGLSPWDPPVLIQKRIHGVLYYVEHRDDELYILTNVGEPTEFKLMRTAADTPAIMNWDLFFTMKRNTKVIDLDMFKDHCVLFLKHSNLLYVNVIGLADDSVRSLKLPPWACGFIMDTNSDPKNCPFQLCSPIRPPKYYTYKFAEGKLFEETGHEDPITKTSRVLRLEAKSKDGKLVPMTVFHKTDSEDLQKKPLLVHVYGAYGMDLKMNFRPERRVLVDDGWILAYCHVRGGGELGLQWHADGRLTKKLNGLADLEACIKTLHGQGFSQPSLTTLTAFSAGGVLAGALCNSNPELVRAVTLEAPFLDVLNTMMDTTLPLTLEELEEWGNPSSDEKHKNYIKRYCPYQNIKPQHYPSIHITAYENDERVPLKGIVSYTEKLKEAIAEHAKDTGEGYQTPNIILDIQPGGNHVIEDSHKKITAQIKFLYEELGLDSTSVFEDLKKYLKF
Zta DNA confirm: EBV Zta binding to ZRE DNA, inhibitors, confirmation, biochemical, fluorescence polarization, triplicate; shares compounds with ZTA DNA inh; inhibition, % at 11.1 µM; 320 compounds, 30% hits;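 active means mean inhibition across triplicate runs above the hit threshold derived for the original primary screen, cut at about 33% in these data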;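 further: 0% = Zta with DMSO and 100% = wells lacking Zta protein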
EBNA-1 counter: EBNA-1 DNA-binding inhibition, counter-screen for ZTA inhibitor project, biochemical, fluorescence polarization; shares compounds with ZTA DNA inh; inhibition, % at 14.8 µM; 320 tested, under 10 active; AID 2362, 2010; call rule not given here
PREPL inh cf: human PREPL enzyme inhibitors, confirmation, biochemical, fluorescence polarization; recombinant PREPL, fluorescence polarization activity probe; 2,000 compounds, 67% hits; inhibition, % at 5.96 µM; shares compounds with PREPL inh;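 further: 0% = protein with DMSO and 100% = wells lacking protein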
Casp3 UBC13 ctr: CASP3 inhibitor validation, counterassay for project on UBE2N polyubiquitination blockers, biochemical, one dose; shares compounds with UBC13 inh; Recombinant caspase-3, Caspase-Glo 3/7 luminescence, 60 min; inhibition, % at 20 µM; 1,400 compounds, 4% hits; AID 488856, 2010;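 active means mean inhibition across replicates above about 26%, limit read from the data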;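 further: plate controls were DMSO with caspase-3 for no effect and DMSO wells lacking enzyme for full effect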
UBC13 conf: UBC13 polyubiquitination inhibitors, single-point retest, confirmation, biochemical, TR-FRET, single concentration; shares compounds with UBC13 inh; inhibition, % at 10 µM; 1,400 compounds, 68% hits; AID 488859, 2010; in the data active means inhibition above about 45%
An asterisk follows results filed as active; · = not tested or not shown. Unless noted, no stated cut-off is given here; in the data, active means inhibition above about 43%; inactive means the rest.

SMILES	UBC13 inh	Apaf1 inhib	ZTA DNA inh	EBNA-1 inh	PREPL inh	Zta DNA confirm	EBNA-1 counter	others
C/C(CC(=O)Nc1ccc(N(C)C)cc1)=N\NC(=O)C(=O)NCc1ccccc1	3	-2	8	4	0	·	·
CCN(CC)c1ccc(/C=C/c2ccc3ccc(OC)cc3[n+]2CC)cc1	-270	11	50*	11	30	30	-1
COc1ccc2cc1Oc1ccc(cc1)C[C@H]1c3cc(c(OC)cc3CCN1C)Oc1c(OC)c(OC)cc3c1[C@H](C2)N(C)CC3	27	32	0	5	61*	·	·	PREPL inh cf=60*
CCOc1ccc(C(C)=O)cc1COC(=O)CCc1cc(OC)c(OC)c(OC)c1	2	14	-10	-5	0	·	·
Cc1ccc(C(=O)CNc2cc(C)ccc2C)cc1	-6	10	-5	-12	11	·	·
O=C(CCCc1c[nH]c2ccccc12)NCCc1c[nH]c2ccccc12	7	5	1	5	19	·	·
O=S(=O)(c1ccc2oc(=S)[nH]c2c1)N1CCOCC1	10	-9	18	·	2	·	·
CCC[C@@H](CN1CCC[C@H]1CN1C(N)=NC[C@H]1C(C)C)N1C[C@@H]([C@H](C)CC)N(CCCC2CCCC2)C1=N	53*	37	·	·	59*	·	·	PREPL inh cf=54*;Casp3 UBC13 ctr=-2;UBC13 conf=42
CN(C)c1ccc(C(CNS(=O)(=O)c2ccc(F)c(F)c2)c2c[nH]c3ccccc23)cc1 (stereo not given)	7	6	-1	-6	16	·	·
C#CCOCCOCCOCCNc1nc(N2CCN(C(=O)CCCCCCCCCCNC(=O)Cn3cc(CCCCCN)nn3)CC2)nc(N2CCN(C(=O)CCCCCCCCCCNC(=O)[C@@H](CCSC)n3cc(CCO)nn3)CC2)n1	119*	72*	80*	8	41	24	0	Casp3 UBC13 ctr=-2;UBC13 conf=125*
COC(=O)C1=C(C)n2nnnc2NC1c1cc2ccccc2o1 (stereo not given)	13	-7	-16	-1	-46	·	·
CCOC(=O)c1c(NC(=O)Cn2nc(C(=O)O)c3ccccc3c2=O)sc(CC)c1C	-3	17	36*	-1	4	-16	-12
Cc1ccc(NC(=O)CN2C(=O)N/C(=C\c3cccn3-c3cccc(C(=O)O)c3)C2=O)cc1	-2	-8	·	·	·	·	·
C#CCOCCOCCOCCNc1nc(N2CCN(C(=O)CCCCCCCCCCNC(=O)[C@H]([C@@H](C)CC)n3cc(CCCCCN)nn3)CC2)nc(N2CCN(C(=O)CCCCCCCCCCNC(=O)[C@H]([C@@H](C)CC)n3cc(CCCCN=C(N)N)nn3)CC2)n1	125*	71*	163*	5	63*	55*	-15	PREPL inh cf=57*;Casp3 UBC13 ctr=-3;UBC13 conf=128*
O=C(COC(=O)c1ccc(F)c(S(=O)(=O)N2CCOCC2)c1)c1ccc(Br)cc1	2	-3	·	·	·	·	·
CN1CCN(C(=O)C2=C[C@H](c3ccc(C(F)(F)F)cc3)C[C@H](OCCCCO)O2)CC1	1	7	14	2	20	·	·
CC(C)(C)[C@@H]1COC(=O)[C@H](Cc2ccc(F)cc2)CC/C=C\C[C@@H](CC(=O)NCCO)C(=O)N1	-3	1	·	·	49*	·	·	PREPL inh cf=35
Oc1ccc2ccccc2c1CNn1cnnc1	0	-24	17	8	5	·	·
C#CCOCCOCCOCCNc1nc(N2CCN(C(=O)CCCCCCCCCCNC(=O)Cn3cc(C[C@@H](C)O)nn3)CC2)nc(N2CCN(C(=O)CCCCCCCCCCNC(=O)[C@H](CCCCN)n3cc(CCCC(=O)O)nn3)CC2)n1	44	28	-2	3	18	·	·
C#CCOCCOCCOCCNc1nc(N2CCN(C(=O)CCCCCCCCCCNC(=O)Cn3cc(CCCCCN)nn3)CC2)nc(N2CCN(C(=O)CCCCCCCCCCNC(=O)[C@@H](CCC(=O)O)n3cc(CCCCCN)nn3)CC2)n1	96*	59*	61*	4	44*	3	-7	PREPL inh cf=35;Casp3 UBC13 ctr=1;UBC13 conf=79*
O=C1Nc2ccc(Br)cc2/C1=C/c1ccc(C(=O)O)cc1	-10	8	34*	2	-10	46*	4
c1coc(-c2ccnc(-n3cccc3)n2)c1	0	0	-28	5	3	·	·
COc1ccccc1C(=O)NCCC(=O)N(C)Cc1cccs1	13	5	-11	-9	-4	·	·
CCC[C@@H](CN1CCC[C@H]1CN1C(N)=NC[C@H]1CC(C)C)N1C[C@@H]([C@H](C)CC)N(CCCC2CCCC2)C1=N	78*	53*	·	·	46*	·	·	PREPL inh cf=45*;Casp3 UBC13 ctr=2;UBC13 conf=83*
C=CC[n+]1c(/C=C2\C=Cc3cc(C)ccc3N2CC)ccc2ccccc21	-145	14	-10	1	46*	·	·	PREPL inh cf=60*
SMILES	UBC13 inh	Apaf1 inhib	ZTA DNA inh	EBNA-1 inh	PREPL inh	Zta DNA confirm	EBNA-1 counter	others
C#CCOCCOCCOCCNc1nc(N2CCN(C(=O)CCCCCCCCCCNC(=O)[C@H](CO)n3cc(CCCSC)nn3)CC2)nc(N2CCN(C(=O)CCCCCCCCCCNC(=O)[C@H](CCCN=C(N)N)n3cc(C[C@@H](C)CC)nn3)CC2)n1	122*	45*	96*	3	21	69*	-6	Casp3 UBC13 ctr=2;UBC13 conf=121*
CCCCCNC(=O)c1ccc2c(=O)[nH]c3c(C(=O)NCC4CCCO4)sc(=S)n3c2c1 (stereo not given)	-8	7	5	1	61*	·	·	PREPL inh cf=57*
COc1ccc(C(=O)Nn2c(SCc3cccc([N+](=O)[O-])c3)nc3ccccc3c2=O)cc1	43	7	1	-6	-10	·	·
Nc1c(Cl)ncnc1N/N=C/c1ccc2ccccc2n1	·	·	-11	-11	64*	·	·	PREPL inh cf=53*
O=C(c1ccc(S(=O)(=O)NCc2ccco2)cc1)N1CCCC1	-1	-8	14	16	5	·	·
NC1=NC(=O)/C(=C/c2ccc(-c3ccc(S(N)(=O)=O)cc3)o2)S1	-1	-6	37*	10	-1	18	11
COc1cc(OC)c2ccc(=O)oc2c1C(CCN1CCN(c2ccccc2)CC1)c1ccc(N(C)C)cc1 (stereo not given)	11	3	10	3	20	·	·
COc1cc(C#Cc2c(-c3cncn3C)n(C)c3ccc(-c4ccc(OC)c(OC)c4)cc23)cc(OC)c1	20	23	38*	·	35	36*	7
CCc1ccc(CNc2ccc(N3CCN(C(C)=O)CC3)cc2)cc1	-8	17	6	3	66*	·	·	PREPL inh cf=57*

From PubChem BioAssay
